Source: ChEMBL document CHEMBL2429863, “Cytotoxic deoxybenzoins and diphenylethylenes from Arundina graminifolia” (J Nat Prod, 2013)

Key:
Format in all cases: functional, cell-based
[1] = Cytotoxicity against human SH-SY5Y cells after 48 hrs by MTT assay
Procedure, shortened: (§1)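 Tumor cells from ATCC, grown in RPMI1640 or DMEM with 10% FBS at 37 °C, 5% CO2. Adherent cells plated and allowed to attach 12 h; suspension cells seeded just before dosing at 1 × 10^5 cells/mL. Compounds at various concentrations in triplicate for 48 h; paclitaxel positive control. MTT added for 4 h at 37 °C, then lysis with 20% SDS–50% DMF; formazan read colorimetrically.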

[2] = tested on: PC-3; test: Cytotoxicity against human PC3 cells after 48 hrs by MTT assay; settings: PC-3, 48 h; procedure, shortened: as §1
[3] = tested on: MCF7; test: Cytotoxicity against human MCF7 cells after 48 hrs by MTT assay; settings: MCF7, 48 h; procedure, shortened: as §1
[4] = tested on: NB-4; test: Cytotoxicity against human NB4 cells after 48 hrs by MTT assay; settings: NB-4, 48 h; procedure, shortened: as §1
[5] = tested on: A549; test: Cytotoxicity against human A549 cells after 48 hrs by MTT assay; settings: A549, 48 h; procedure, shortened: as §1

Structure (SMILES) | IC50 [1] [µM] | IC50 [2] [µM] | IC50 [3] [µM] | IC50 [4] [µM] | IC50 [5] [µM]
COc1ccc(C(=O)Cc2cc(OC)c3c(c2)OC(C)(C)CC3=O)cc1 | > 10 | > 10 | 8.5 | > 10 | 6.4
OCCc1c(O)cc(/C=C/c2cc(O)cc(O)c2)cc1O | 7.8 | 5.6 | 6.4 | 5.5 | 8.1
CC(C)c1cc(=O)c2c(O)cc(CC(=O)c3ccccc3)cc2o1 | > 10 | > 10 | > 10 | > 10 | > 10
COc1cc(/C=C/c2cc(O)c(CCO)c(O)c2)cc(OC)c1 | 6.2 | 8.7 | 5.9 | 4.8 | 5.5
COc1cc(/C=C/c2cc(O)cc(O)c2)cc(O)c1CCO | 4.5 | 2.2 | 5.3 | 3.3 | 6.5
CC1=CC(=O)c2c(O)cc(CC(=O)c3ccc(O)cc3)cc2OC1 | 1.8 | 3.4 | 5.4 | 7.6 | 2.2
COc1ccc(C(=O)Cc2cc(O)c3c(c2)OC(C)(C)CC3=O)cc1 | > 10 | > 10 | > 10 | > 10 | > 10
CC(=O)O[C@H]1C(=O)[C@@]2(C)[C@H]([C@H](OC(=O)c3ccccc3)[C@]3(O)C[C@H](OC(=O)[C@H](O)[C@@H](NC(=O)c4ccccc4)c4ccccc4)C(C)=C1C3(C)C)[C@]1(OC(C)=O)CO[C@@H]1C[C@@H]2O [PACLITAXEL] | 0.2 |  |  |  | 
COc1ccc(C(=O)Cc2cc(O)c3c(c2)OCC(C)=CC3=O)cc1 | > 10 | > 10 | > 10 | > 10 | > 10
COc1ccc(C(=O)Cc2cc(O)c(C(=O)CCC(C)C)c(O)c2)cc1 | > 10 | > 10 | > 10 | > 10 | > 10
CC(=O)Oc1cc(CC(=O)c2ccccc2)cc2oc(C(C)C)cc(=O)c12 | > 10 | > 10 | > 10 | > 10 | > 10
CC(C)CCC(=O)c1c(O)cc(CC(=O)c2ccccc2)cc1O | 3.2 | 6.8 | 5.5 | 2.1 | 5.2
